Results as given in ChEMBL document CHEMBL4613216, “Design, synthesis, and evaluation of indeno[2,1-c]pyrazolones for use as inhibitors against hypoxia-inducible factor (HIF)-1 transcriptional activity” (Bioorg Med Chem, 2020).
Calls of active or inactive are those of the source. No cut-off for these calls is given here.

What was measured:
HeLa [1] = test: Cytotoxicity against human HeLa cells assessed as reduction in cell viability incubated for 72 hrs under normoxia condition by MTT assay; assay type: cell-based
Outline: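 HeLa cells, 5 × 10^3 per well, exposed 72 h at 37 °C in RPMI-1640 to a range of concentrations (compounds from 10 mM DMSO stocks). MTT (5 mg/mL in PBS) added for a further 2 h, formazan dissolved in DMSO, absorbance read at 595 nm. IC50 taken from semilogarithmic dose–response plots. Top concentration capped at 10 or 30 μM where solubility was poor.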

[2] = Solubility of the compound; assay type: physicochemical
HeLa [3] = test: Inhibition of hypoxia-induced HIF1alpha accumulation in human HeLa cells at 1 to 30 uM incubated for 12 hrs under 1% O2 condition by Western blot analysis; assay type: functional, cell-based
Outline: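 Lysates separated by SDS-PAGE, blotted to PVDF and probed with anti-HIF-1α and anti-tubulin antibodies. Detection used HRP-conjugated secondary antibody and chemiluminescent imaging.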

[4] = target: Luciferin 4-monooxygenase (Photinus pyralis) (UniProt P08659); test: Inhibition of recombinant firefly luciferase at 1 uM incubated for 10 mins at 37 degree C by luminometric method
Outline: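 Recombinant firefly luciferase (20 ng/µL stock in PBS) mixed with compound in DMSO/PBS and incubated 10 min at 37 °C. Luciferase assay reagent was then added and light emission read on a luminometer. Compound tested at 1 μM.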

HeLa [5] = test: Effect on HIF1alpha mRNA level in human HeLa cells at 30 uM incubated for 12 hrs under 1% O2 condition by qRT-PCR analysis; assay type: functional, cell-based
Outline: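 HeLa cells, 1 × 10^6 per well, held 12 h with or without compound under normoxia or hypoxia. Total RNA extracted with a column kit. 1.0 µg RNA reverse transcribed with random primers, dNTPs and M-MLV at 40 °C for 50 min, then HIF-1α mRNA measured by RT-PCR.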

Chain of Luciferin 4-monooxygenase (Photinus pyralis) (P08659 whole entry): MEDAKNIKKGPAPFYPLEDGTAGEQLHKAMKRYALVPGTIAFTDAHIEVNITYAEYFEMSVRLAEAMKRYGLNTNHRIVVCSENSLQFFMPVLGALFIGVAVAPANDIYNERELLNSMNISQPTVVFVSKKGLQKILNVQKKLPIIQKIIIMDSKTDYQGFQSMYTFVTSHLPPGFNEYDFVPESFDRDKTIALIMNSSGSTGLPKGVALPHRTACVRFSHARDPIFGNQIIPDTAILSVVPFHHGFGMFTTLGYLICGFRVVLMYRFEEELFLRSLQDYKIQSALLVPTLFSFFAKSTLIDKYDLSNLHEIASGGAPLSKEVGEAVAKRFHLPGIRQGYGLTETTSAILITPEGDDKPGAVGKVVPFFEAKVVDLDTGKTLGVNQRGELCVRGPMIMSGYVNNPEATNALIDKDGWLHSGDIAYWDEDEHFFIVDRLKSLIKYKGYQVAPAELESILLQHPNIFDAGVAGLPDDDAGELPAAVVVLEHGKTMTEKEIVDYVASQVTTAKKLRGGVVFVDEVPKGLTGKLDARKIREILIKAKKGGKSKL

SMILES: O=C1c2ccccc2-c2cnn(-c3ccc(O)cc3)c21
- IC50 (HeLa [1]): 2.2 µM

SMILES: Cc1nn(-c2ccccc2)c2c1-c1ccccc1C2=O
- solubility [2]: > 30 µM
- IC50 (HeLa [1]): > 30 µM

SMILES: O=C1c2ncccc2-c2cnn(-c3ccccc3)c21
- IC50 (HeLa [1]): 52 µM

SMILES: Cc1ccc(-n2ncc3c2C(=O)c2ccccc2-3)cc1
- inhibition (HeLa [3]): Active
- solubility [2]: > 10 µM
- inhibition [4]: inactive
- Activity (HeLa [5]): inactive
- IC50 (HeLa [1]): > 10 µM

SMILES: COc1ccc(-n2ncc3c2C(=O)c2ccccc2-3)cc1
- solubility [2]: > 10 µM
- inhibition [4]: Active
- IC50 (HeLa [1]): > 10 µM

SMILES: O=C1c2ccccc2-c2cnn(-c3ccccc3)c21
- solubility [2]: > 10 µM
- IC50 (HeLa [1]): > 10 µM

SMILES: O=C1c2ccccc2-c2cnn(-c3ccc(C(F)(F)F)cc3)c21
- IC50 (HeLa [1]): > 100 µM

SMILES: Cn1ncc2c1C(=O)c1ccccc1-2
- IC50 (HeLa [1]): 49 µM

SMILES: O=C1c2ccccc2-c2cn[nH]c21
- solubility [2]: > 30 µM
- IC50 (HeLa [1]): > 30 µM

SMILES: OCc1ccc(-c2nn(Cc3ccccc3)c3ccccc23)o1
- IC50 (HeLa [1]): 56 µM
